Compounds with a hit are over-represented: about 2.9% of the library has one in this group of screens.
SENP8 block-1 = inhibitors of human SENP8 protease; 1.2% of 330,000 active; purified SENP8, Z-RLRGG-aminoluciferin cleavage, luminescence; inhibition, % at 10 µM; AID 2540; in the data active means inhibition above about 50%
SENP1 inh = blocks the human SENP1 SUMO protease catalytic domain; Q9P0U3; recombinant SENP1 catalytic domain, CyPet-SUMO1-YPet FRET cleavage; inhibition, % at 10 µM; 0.21% of 360,000 active; AID 624204;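 active means inhibition at least 30% at 10 µM, raw YFP signal under a set limit, fluorescence ratio 0.5 to 1.5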
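Material – human SENP1 catalytic domain · Input – SENP1 enzyme, 20 pM final · Compound dosing – single concentration of 10 µM compound, 0.5% DMSO final · Timing – enzyme reaction for 50 min at room temperature, dark · Measured by – FRET fluorescence in CFP and YFP emission channels · Control set – no-enzyme wells low, DMSO-plus-enzyme wells high control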
SENP6 inh = blocks the human protease SENP6 | Q9GZR1 | Recombinant SENP6 catalytic domain, aminoluciferin luminescence | inhibition, % at 10 µM | 1.8% of 330,000 active;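 active means inhibition above about 50% at the single tested dose, limit read from the data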
Target sequence (Q9GZR1 628-1112 limits assumed): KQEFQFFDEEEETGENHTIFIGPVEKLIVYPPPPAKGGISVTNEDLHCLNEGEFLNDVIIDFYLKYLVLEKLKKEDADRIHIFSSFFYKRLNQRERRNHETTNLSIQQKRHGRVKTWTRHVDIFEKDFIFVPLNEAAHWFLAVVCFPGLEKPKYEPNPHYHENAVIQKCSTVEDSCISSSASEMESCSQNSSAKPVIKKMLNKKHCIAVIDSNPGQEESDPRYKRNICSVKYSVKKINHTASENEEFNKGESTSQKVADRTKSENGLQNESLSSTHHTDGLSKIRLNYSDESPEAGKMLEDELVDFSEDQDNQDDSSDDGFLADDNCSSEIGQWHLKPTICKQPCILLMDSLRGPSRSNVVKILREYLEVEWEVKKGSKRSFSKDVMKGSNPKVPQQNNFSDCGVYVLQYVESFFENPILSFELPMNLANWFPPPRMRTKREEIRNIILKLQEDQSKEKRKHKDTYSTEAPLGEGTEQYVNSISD
SENP8 block-2 = blocks human SENP8 cleavage of Nedd8 substrate. Q96LD8. recombinant SENP8, Nedd8 substrate fluorescence. inhibition, % at 20 µM. 0.64% of 360,000 active. AID 602440; in the data active means inhibition mostly above about 40%, no sharp cut-off; inactive means mostly below about 27%
Apaf-1 inh = blocks human Apaf-1 apoptosome activity. O14727. reconstituted apoptosome caspase-3 activity, DEVD-Rh110 fluorescence. inhibition, % at 20 µM. 0.71% of 330,000 active; active means inhibition of at least 40% at 20 µM
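System: Apoptosome proteins | Medium: Hepes pH 7.5 with detergent and BSA | Also added: Cytochrome c trigger plus (Z-DEVD)2-Rh110 caspase-3 substrate | Incubation: 30 min compound preincubation, 50 min activation, room temperature | Detection: Rhodamine 110 fluorescence at Ex 480/Em 540 nm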
SENP7 inh = SENP7 protease inhibition; Q9BQF6; 1.5% of 330,000 active; AID 434973; inhibition, % at 5 µM; recombinant SENP7, Z-RLRGG-aminoluciferin luminescence, 40 min;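 active means inhibition above about 50% at the single test dose, limit read from the data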
A number is an active result; 0 = inactive; - = not tested or not shown.

SMILES	SENP8 block-1	SENP1 inh	SENP6 inh	SENP8 block-2	Apaf-1 inh	SENP7 inh
CCc1ccc(NC(=O)c2ccc(NC(=O)C3CCCO3)cc2)cc1 (centres undefined)	0	0	0	0	0	0
CCC[C@@H](CN1CCC[C@H]1CN1C(N)=NC[C@H]1CC(C)C)N1C[C@@H]([C@H](C)CC)N(CCCC2CCCC2)C1=N	0	0	0	0	53	0
CN(C1=C(NC(=O)c2ccc(Cl)cc2)C(=O)c2ccccc2C1=O)c1ccccc1	0	0	0	57	0	0
CC(NNC(=S)N1CCCCCC1)c1ccc2ccccc2n1 (centres undefined)	-	0	-	0	-	-
CCCc1nc2c(=O)n(C)c(=O)nc-2n(C)n1	-	34.0	-	120.4	-	-
CSc1nnc(C)c(/C=C/Nc2ccc(F)cc2F)n1	0	0	0	0	0	0
CCCc1ccc(C(=O)NC(=O)c2ccccc2O)cc1	62	0	73	0	0	0
CCc1c(O)nc2sc3ccccc3n2c1=O	0	0	0	40.2	0	0
COc1ccc(N=Nc2cnc(C)nc2-c2ccccc2)cc1	0	0	0	45	0	0
Cc1ccc(S(=O)(=O)/N=C2\C=C(NS(=O)(=O)c3ccccc3)C(=O)c3ccccc32)c(C)c1	-	0	-	49.6	-	-
O=C(CCC1N=C2c3ccccc3N=C(SCc3ccc(Cl)cc3)N2C1=O)NCc1ccco1 (centres undefined)	0	0	0	0	40.8	0
CCOc1ccc(Nc2nc(N)c3ccccc3n2)cc1	96.2	0	95.7	0	0	101.1
COc1ccc(OC)c(NC(=O)C2(C)CCN2C(=O)Cc2ccc(Cl)cc2Cl)c1 (centres undefined)	-	0	-	0	-	-
O=C1c2cc([N+](=O)[O-])ccc2-c2cc(Br)c(N=C(NO)C(F)(F)F)cc21	-	69	-	0	-	-
CC(=O)Nc1ccc(-c2cc3ccccc3o2)cc1	0	0	0	0	0	50.6
Nc1nc2c(ncn2[C@@H]2O[C@H](CNC(=O)[C@H](N)Cc3cncn3COCc3ccccc3)[C@@H](O)[C@H]2O)c(=O)[nH]1	-	0	-	0	-	-
Cc1cc(N2CCCCC2)n2ncc(-c3ccc(Cl)cc3)c2n1	0	0	0	0	0	0
CCOc1ccc(-n2c(C)nc(O)c2N=Nc2ccccc2)cc1	0	0	0	43	0	0
CCOc1ccc(S(=O)(=O)N2CCC(C(=O)Nc3ccccc3N3CCCC3)CC2)cc1	-	0	-	0	-	-
CC(C)CCNC(=O)c1ccc(NC(=O)C2=CSCCO2)cc1	0	0	0	0	0	0
C#CCn1cc(C=C2C(=O)c3ccccc3C2=O)c2ccccc21	-	0	-	37.5	-	-
CN(C)c1ccc(C=C2SC(=S)N(Cc3ccco3)C2=O)cc1	-	0	-	48.2	-	-
Clc1ccccc1CN1CCN(/N=C/C=C/c2ccco2)CC1	0	0	0	0	0	0
O=C(CN1CCN(S(=O)(=O)c2ccc(Cl)cc2)CC1)NCC1(N2CCOCC2)CCCCC1	0	0	0	0	0	0
O=c1[nH][nH]c2c1C(C1CCCCC1)OC(C1CCCCC1)C2 (centres undefined)	-	0	-	0	-	-
SMILES	SENP8 block-1	SENP1 inh	SENP6 inh	SENP8 block-2	Apaf-1 inh	SENP7 inh
O=C(Nc1cccc2ccccc12)c1csc(COCCO)n1	-	0	-	0	-	-
COc1cc(-c2nc(C(=O)NC3CCN(Cc4ccccc4)CC3)cc3c2[nH]c2ccccc23)cc(OC)c1OC	0	0	0	0	41	0
COc1cccc(C(=O)NCC[N+](C)(C)C)c1	-	0	-	0	-	-
COc1cc(C)cc(C(=O)O)c1C1=C(O)c2cccc(O)c2C(=O)C1=O	0	0	0	55	0	0
CN=c1sc2c(n1C)C(=O)c1ccccc1C2=O	-	0	-	73.2	-	-
CCN(CC)c1ccc(/C=c2\sc3nnc(-c4ccccc4Cl)n3c2=O)cc1	0	0	0	61	0	0
CC(C)C[C@@H]1CC2=C(C(=O)OC(C)(C)O2)[C@H](c2ccc(Cl)cc2)O1	-	0	-	0	-	-
COc1ccc(Cl)cc1C(=O)NNC(=O)c1cc2ccccc2o1	0	0	0	0	0	0
O=C(Nc1ccc(OCc2ccccc2)cc1)c1cccnc1	0	0	0	0	0	0
CC(C)NC(=O)/C(C#N)=C/c1ccc(N(C)C)o1	0	0	0	40	0	0
O=C1NC(Cc2ccc(O)cc2)c2nc3ccc(F)cc3c(=O)n2-c2ncccc21 (centres undefined)	-	0	-	0	-	-
Cc1c(C(=O)O/N=C(\N)c2ccccn2)cccc1[N+](=O)[O-]	78	0	79	0	0	85
NC1=C(Cl)C(=O)c2ccc(S(N)(=O)=O)cc2C1=O	-	0	-	96.1	-	-
c1ccc(Cc2nc(-c3ccccn3)no2)cc1	0	0	0	0	0	0
CCN1CCc2c(sc(NC(=O)c3ccc4ccccc4c3)c2C(N)=O)C1	0	0	0	0	40.3	0
CCc1ccc(C(=O)COC(=O)c2cccs2)cc1	91	0	0	0	0	97
CCN(CC(=O)Nc1ccccc1OC)C(=O)CN1C(=O)NC(C)(c2ccccc2)C1=O (centres undefined)	0	0	0	0	49	0
Cn1cccc1-c1nc2ccc(NC(=O)c3ccco3)cc2[nH]1	0	0	0	0	0	0
CN1CCN(C2=C(Cl)C(=O)C(c3cnc(N4CCCCC4)s3)=C(Cl)C2=O)CC1	0	0	0	0	84.3	0
O=C1c2cccc(NCCCNCCO)c2C(=O)c2cccc(NCCCNCCO)c21	-	0	-	56.7	-	-
CNC[C@H](O)c1ccc(O)c(O)c1	0	0	0	55	0	0
CCOc1ccc(Cl)cc1-c1cc(C(=O)Nc2cc(OC)c(OC)c(OC)c2)[nH]n1	-	0	-	0	-	-
Cc1ccc(F)c(S(=O)(=O)NC(=O)C2(C)CCN2C(=O)Cc2cccc3ccccc23)c1 (centres undefined)	-	0	-	0	-	-
CCOC(=O)c1ccc(NC(=O)c2ncn3c2C(=O)NC[C@@H]3C)cc1	-	0	-	0	-	-
Cc1nc2c(-c3ccc(F)cc3)c(C)nn2c(C)c1CCC(=O)Nc1ccccc1	0	0	61	0	0	0
CC1(C(=O)Nc2ccc3c(c2)OCCO3)CN(S(C)(=O)=O)CC(=O)N1CCc1ccccc1 (centres undefined)	-	0	-	0	-	-
Nc1nc(-c2ccccc2)c(N=Nc2ccccc2Cl)s1	0	0	0	66	0	0
CCCCN1CC(N2CCN(Cc3ccccc3)CC2)CS1(=O)=O (centres undefined)	-	0	-	0	-	-
O=C(c1ccc(Br)o1)N1CCc2ccccc21	93	-	94	-	0	95
N#C/C(=C/c1ccc(-c2cc(C(=O)O)cc(C(=O)O)c2)o1)c1nc2ccccc2s1	0	-	0	-	0	0

Screens: PubChem BioAssay, Sanford-Burnham Center for Chemical Genomics
